The text below walks through data of paper PMC3858174 (Bioorganic & medicinal chemistry, 2013).

Series [1] addresses T1, Adrenergic α1A (Homo sapiens, UniProt P35348).
T1 sequence (P35348 1-466): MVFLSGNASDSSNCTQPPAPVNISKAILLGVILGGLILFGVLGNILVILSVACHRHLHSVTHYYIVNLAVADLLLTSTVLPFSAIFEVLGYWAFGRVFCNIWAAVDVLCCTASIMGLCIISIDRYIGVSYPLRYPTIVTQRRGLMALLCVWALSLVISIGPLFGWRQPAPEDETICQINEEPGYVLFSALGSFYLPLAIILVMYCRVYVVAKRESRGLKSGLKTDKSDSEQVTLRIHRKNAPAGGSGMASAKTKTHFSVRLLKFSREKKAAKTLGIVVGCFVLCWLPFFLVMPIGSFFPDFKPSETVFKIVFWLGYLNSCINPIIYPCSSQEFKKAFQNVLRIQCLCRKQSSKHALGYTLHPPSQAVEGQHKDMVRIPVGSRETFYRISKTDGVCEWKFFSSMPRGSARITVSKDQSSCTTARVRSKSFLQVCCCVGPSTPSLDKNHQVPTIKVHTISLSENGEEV
The series can be described thus: NIMH-PDSP binding assay, Adrenergic α1A.

Series [2] concerns the target BZP Rat Brain Site. The series can be described thus: NIMH-PDSP binding assay, BZP Rat Brain Site. The following applies: read-out: Ki BZP Rat Brain Site.
Series [3] addresses Dopamine2 (Homo sapiens, UniProt P14416). The experiment in a line: NIMH-PDSP binding assay, Dopamine2.
Series [4] addresses Dopamine3 (Homo sapiens, UniProt P35462). The series can be described thus: NIMH-PDSP binding assay, Dopamine3.
In series [5] the target is 5HT7 (Homo sapiens, UniProt P34969). The series can be described thus: NIMH-PDSP binding assay, 5HT7.
Series [6] relates to 5-HT1AR. The settings on record: 5-HT1AR-rich regions such as hippocampus, amygdala, cortex and cingulate regions; cited from earlier work.
The nature of series [7]: logPo/w by shake flask method. It counts as physicochemical.
The nature of series [8]: Stability of formulation. The following applies: 10% ethanol-90% saline; analytical HPLC and radio-TLC. In kind it is physicochemical.
The subject of series [9] is 5-HT1AR. The experiment in a line: PET imaging in anesthetized baboon. In kind it is in vivo, baboon (Papio anubis). The method in brief: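 Two fasted male baboons: ketamine 10 mg/kg im, then 1.5–2.0% isoflurane via endotracheal tube, core temperature held at 37 °C. Saline iv line and arterial line placed. 10 min transmission scan, then 111 ± 18 MBq radiotracer as iv bolus. 3-D emission data collected for 180 min. MRI-coregistered regions of interest, left and right averaged.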

Sequence of 5HT7 (P34969 whole entry, species assumed): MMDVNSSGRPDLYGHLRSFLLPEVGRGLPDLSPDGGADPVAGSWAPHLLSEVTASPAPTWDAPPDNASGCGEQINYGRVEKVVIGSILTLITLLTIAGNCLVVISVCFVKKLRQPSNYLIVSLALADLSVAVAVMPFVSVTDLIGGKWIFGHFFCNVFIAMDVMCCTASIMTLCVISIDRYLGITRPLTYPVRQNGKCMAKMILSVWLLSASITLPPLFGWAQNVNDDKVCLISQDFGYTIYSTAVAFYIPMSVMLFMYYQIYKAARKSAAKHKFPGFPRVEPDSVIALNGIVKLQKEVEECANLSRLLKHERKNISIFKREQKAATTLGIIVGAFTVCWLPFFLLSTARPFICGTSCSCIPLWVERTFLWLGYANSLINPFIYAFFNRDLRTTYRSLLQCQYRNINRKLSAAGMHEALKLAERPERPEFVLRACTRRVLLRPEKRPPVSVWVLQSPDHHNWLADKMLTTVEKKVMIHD
Sequence of Dopamine2 (P14416 whole entry): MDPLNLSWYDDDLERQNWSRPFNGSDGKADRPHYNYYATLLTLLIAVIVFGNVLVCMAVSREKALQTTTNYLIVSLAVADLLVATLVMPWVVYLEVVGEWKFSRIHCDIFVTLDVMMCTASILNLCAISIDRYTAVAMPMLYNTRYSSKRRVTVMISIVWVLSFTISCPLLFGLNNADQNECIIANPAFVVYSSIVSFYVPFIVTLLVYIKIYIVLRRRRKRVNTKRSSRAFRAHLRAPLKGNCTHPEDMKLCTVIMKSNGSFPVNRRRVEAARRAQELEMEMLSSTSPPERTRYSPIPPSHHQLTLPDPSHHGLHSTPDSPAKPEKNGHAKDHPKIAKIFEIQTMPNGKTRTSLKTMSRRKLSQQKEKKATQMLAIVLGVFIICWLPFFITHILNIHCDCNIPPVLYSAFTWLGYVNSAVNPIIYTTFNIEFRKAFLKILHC
Sequence of Dopamine3 (P35462 whole entry): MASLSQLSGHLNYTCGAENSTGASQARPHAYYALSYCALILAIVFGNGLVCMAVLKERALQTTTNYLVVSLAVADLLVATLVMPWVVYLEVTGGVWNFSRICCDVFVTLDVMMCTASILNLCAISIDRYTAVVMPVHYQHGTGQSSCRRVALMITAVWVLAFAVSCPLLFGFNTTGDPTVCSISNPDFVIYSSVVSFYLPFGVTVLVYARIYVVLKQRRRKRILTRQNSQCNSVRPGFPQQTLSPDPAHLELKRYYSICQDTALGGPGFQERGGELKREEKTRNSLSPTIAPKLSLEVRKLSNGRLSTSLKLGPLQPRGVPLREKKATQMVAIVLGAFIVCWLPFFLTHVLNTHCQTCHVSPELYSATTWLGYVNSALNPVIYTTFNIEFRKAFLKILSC

Turning to `COc1ccccc1N1CCN(CCCCn2ncc(=O)n(C)c2=O)CC1` [CUMI-101], the “less affinity for α1A AR in comparison to 5-HT1AR” value in series [1] is reported as 45 fold. The Ki (commonly a dissociation constant, usually derived from enzyme kinetics or from competition with a known ligand) in series [2] is greater than 10 µM. Besides, the “Ki Dopamine2” value in [3] is recorded as “did not show any significant binding”. The “Ki Dopamine3” value in [4] is recorded as “did not show any significant binding”.
On to `Cn1c(=O)cnn(CCCCN2CCN(c3ccccc3OCCF)CC2)c1=O` [FECUMI-101, 2-(4-(4-(2-(2-fluoroethoxy)phenyl)piperazin-1-yl)butyl)-4-methyl-1,2,4-triazine-3,5(2H,4H)-dione], for which, in series [5], the “selectivity to 5-HT1A over 5-HT7” value is given as 172 fold.
`Cn1c(=O)cnn(CCCCN2CCN(c3ccccc3O[11CH3])CC2)c1=O` [[^11C]CUMI-101]: in series [6], the “lower BPF in comparison with [11C]WAY-100635 scans” value is given as ~ 50%.
In turn, `Cn1c(=O)cnn(CCCCN2CCN(c3ccccc3OCC[18F])CC2)c1=O` [[^18F]FECUMI-101, [18F]2-(4-(4-(2-(2-fluoroethoxy)phenyl)piperazin-1-yl)butyl)-4-methyl-1,2,4-triazine-3,5(2H,4H)-dione] gave a logPo/w in series [7] of 1.2. In series [8], the “Stability of radioproduct in formulation, no significant de[18F]fluorination” value was “up to 4 h”. In series [9] (anesthetized baboon, 111 ± 18 MBq i.v.), the BBB penetration result is “penetrates the BBB”. Also, the “in vivo radio[18F]defluorination (skull image)” value in series [9] (baboon PET) was “No skull image”.
